Results collected from several papers.
Compare with care: the assays were run in different laboratories.
Target: Myosin light chain kinase (MYLK3, Homo sapiens, UniProt Q32MK0)
One construct used (Q32MK0 1-819): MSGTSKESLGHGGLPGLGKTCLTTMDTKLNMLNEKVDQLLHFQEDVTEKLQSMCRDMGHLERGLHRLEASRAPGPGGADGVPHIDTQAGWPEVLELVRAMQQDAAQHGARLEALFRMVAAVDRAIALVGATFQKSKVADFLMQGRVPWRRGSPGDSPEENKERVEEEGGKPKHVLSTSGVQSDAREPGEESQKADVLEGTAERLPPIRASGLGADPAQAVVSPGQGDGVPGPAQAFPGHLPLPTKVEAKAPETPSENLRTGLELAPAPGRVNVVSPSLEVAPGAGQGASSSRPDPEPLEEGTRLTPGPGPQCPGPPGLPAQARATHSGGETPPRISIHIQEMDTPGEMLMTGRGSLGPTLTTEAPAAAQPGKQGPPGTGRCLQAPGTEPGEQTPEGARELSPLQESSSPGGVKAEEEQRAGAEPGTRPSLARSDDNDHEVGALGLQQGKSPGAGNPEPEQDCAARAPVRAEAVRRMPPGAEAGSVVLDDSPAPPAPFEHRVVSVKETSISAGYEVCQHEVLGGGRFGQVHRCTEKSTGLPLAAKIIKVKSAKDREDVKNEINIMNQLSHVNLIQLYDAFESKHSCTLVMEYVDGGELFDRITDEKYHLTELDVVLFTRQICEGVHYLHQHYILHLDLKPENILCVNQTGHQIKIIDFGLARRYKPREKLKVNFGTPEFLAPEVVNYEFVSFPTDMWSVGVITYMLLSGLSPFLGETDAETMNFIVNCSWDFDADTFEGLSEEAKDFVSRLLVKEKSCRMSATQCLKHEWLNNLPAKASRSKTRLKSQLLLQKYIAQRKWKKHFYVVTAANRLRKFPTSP

Compound | read-out | action | technique | concentration | measurement | value
COc1cc(Nc2ncc(F)c(Nc3ccc4c(n3)NC(=O)C(C)(C)O4)n2)cc(OC)c1OC | binding |  | competition with immobilised ligand | 10 µM | inhibition | 30%
Cn1cc(-c2cc(F)cc(N3CCn4c(cc5c4CCCC5)C3=O)c2CO)cc(Nc2ccc(N3CCN(C4COC4)CC3)cn2)c1=O | enzyme activity | inhibitor |  | 0.1 µM | inhibition | -5%
N#CC1(c2ccccn2)CCN(Cc2cc(C(=O)O)c(=O)n3ccccc23)CC1 | cell-free assay |  | competition with immobilised ligand | 1 µM | remaining binding | 87%
Cc1nn(C)cc1-c1nc2c(N3CCN(Cc4ccc(Cl)cc4)CC3)c(Cl)cnc2[nH]1 | binding |  | competition with immobilised ligand | 1 µM | remaining binding | 100%
Cn1cc(-c2cccc(N3CCc4c(sc5c4CC(C)(C)C5)C3=O)c2CO)cc(Nc2ccncn2)c1=O | enzyme activity | inhibitor |  | 1 µM | inhibition | -8%
Cn1cncc1[C@](O)(COc1ccc(C#N)cc1-c1ccc(OC(F)(F)F)cc1)c1ccc(C#N)cc1 | cell-free assay |  | competition with immobilised ligand | 1 µM | remaining binding | 100%
Nc1ncc(-c2nc(N3CCOCC3)nc(N3CCOCC3)n2)c(C(F)F)n1 | binding |  | competition with immobilised ligand | 10 µM | remaining binding | 84%
COc1ncccc1-c1cnn2ccc(N3CCN(C(=O)OC(C)C)CC3)nc12 | binding |  | competition with immobilised ligand | 1 µM | remaining binding | 100%
